According to PubChem BioAssay AID504414 (Broad Institute, 2011):
The campaign covered roughly 330,000 compounds. About 55 (0.02%) were called active. Only a selection was taken, and actives are over-represented in it overall. A number with no mark means an inactive call.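 Rule for the calls: active = highest replicate inhibition of at least 40%; inactive = the rest.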

Molecular target: Golgi-associated PDZ and coiled-coil motif-containing protein (Homo sapiens) (UniProt Q9HD26)
Test: CAL PDZ peptide-binding inhibitors, primary screen, biochemical, fluorescence polarization, Cer-tagged CAL PDZ, HTS (AID 504414);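 note: plate controls were DMSO neutral control wells for no effect and unlabeled competitor peptide control wells for full effect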
Conditions: purified CAL PDZ, TMR-peptide fluorescence polarization, 1 h; at 20 µM; active compounds read high
Outline: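 Material – purified CerCALP PDZ construct · Detection – FP readout, S and P plane fluorescence · Measure – percent inhibition from loss of millipolarization · Controls – unlabelled peptide for full inhibition, DMSO wells as neutral · Probe or stimulus – TMR-labelled reporter peptide T*-PRC34 bound in PDZ groove · Times – 1 h at RT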

SMILES | inhibition
CCCCc1nnc(NC(=O)CSc2nc(C)cc(=O)[nH]2)s1 | -0.42%
Cc1c(C(=O)N2CCCC2)c(S(=O)(=O)NCC(C)c2ccccc2)c(C)n1C (centres undefined) | -2.4%
CCOC(=O)C1Cn2c(nc3c(c2=O)C(C)(CC)Cc2ccccc2-3)S1 (centres undefined) | -2.98%
C=CC(COCc1ccccc1)N(Cc1ccccc1)S(=O)(=O)c1ccccc1Br (centres undefined) | 0.0215%
CSCC[C@H](NC(=O)NCc1cccs1)C(=O)O | 1.04%
Cc1ccc(NC(=O)C2CC2c2ccccc2)cc1 (centres undefined) | -0.307%
CC(=O)c1nc(N2C(=O)C3CC=C(C)CC3C2=O)sc1C (centres undefined) | -0.266%
CCCCN(C)c1ccc([N+](=O)[O-])cc1 | -3.03%
Cc1cc(C)c(C#N)c(Nc2cccc(Br)c2)n1 | -0.811%
CCc1ccc(C(=O)C(C)OC(=O)CN2C(=O)NC3(CCCC3)C2=O)cc1 (centres undefined) | -0.0354%
O=C(NNS(=O)(=O)c1ccc(F)cc1)c1cnccn1 | -2.25%
CCN(CC)S(=O)(=O)c1cccc(-c2n[nH]c(=S)n2/N=C/c2ccc(C(=O)OC)cc2)c1 | -1.46%
CCC(C(=O)NC1CCCCC1)N(C(=O)c1snc(C(N)=O)c1N)c1ccc(OC)cc1OC (centres undefined) | -1.96%
CN(C)c1ccc(CNC2C3CC4CC(C3)CC2C4)cc1 (centres undefined) | -1.31%
COc1cc(C2C3C(=O)N(c4ccccc4)C(=O)C3ON2c2ccccc2)ccc1O (centres undefined) | -0.569%
CC(C)(C)c1cc(=O)n2c(nc3ccccc32)[nH]1 | -2.22%
Clc1c(OCCCn2ccnc2)ccc2ccccc12 | -0.854%
CCOCCCNC(=O)C(NC(=O)CNC(=O)c1ccccc1)c1ccc(OC)cc1 (centres undefined) | -0.316%
COc1ccccc1N(CC(=O)Nc1c(C)n(C)n(-c2ccccc2)c1=O)S(=O)(=O)c1ccccc1 | 0.495%
CCOc1ccc2sc(NS(=O)(=O)c3ccc(N)cc3)nc2c1 | -2.52%
Cc1ccccc1N1C(=O)C2ON(c3ccccc3)C(c3ccncc3)C2C1=O (centres undefined) | -1.2%
CC(=O)c1ccc(NC(=O)C(C)OC(=O)c2ccc(NS(=O)(=O)c3ccc4[nH]c(=O)[nH]c4c3)cc2)cc1 (centres undefined) | 1.56%
O=C(Nc1ccc(C2CC2(Cl)Cl)cc1)c1cccc([N+](=O)[O-])c1 (centres undefined) | 8.41%

SMILES | inhibition
COc1ccc2c(c1)c(=Cc1ccc(N(C)C)cc1)c1cc(-c3ccccc3)[n+](C)n12 | 32%
COc1ccc(-c2cc(C(=O)N(C)CC(=O)Nc3ccccc3Cl)c3ccccc3n2)cc1OC | -0.623%
COc1ccc(Cl)cc1S(=O)(=O)N1CCC(O)(c2ccc(Cl)cc2)CC1 | 0.846%
CC1CCCN(S(=O)(=O)c2ccc(-c3ccc(=O)[nH]n3)o2)C1 (centres undefined) | -2.4%
Cc1ccc(NC(=O)CN2C(=O)NC(C)(c3ccc(Cl)cc3)C2=O)c(Br)c1 (centres undefined) | -4.23%
Cc1cccc(N2Cc3ccccc3C2=NC(=O)c2ccc(Cl)nc2)c1 | -3%
O=C1CSc2ccc(S(=O)(=O)NCc3ccccc3)cc2N1 | -0.383%
COc1ccccc1N1CCN(CC(=O)NCCc2ccc(S(N)(=O)=O)cc2)CC1 | 1.11%
CCOC(=O)N1CCN(S(=O)(=O)N2CCCC(C(=O)NCCCN3CCC(C)CC3)C2)CC1 (centres undefined) | -1.6%
CCn1c(SCCC(C)C)nnc1-c1c[nH]c2ccccc12 | 0.439%
CN(C)S(=O)(=O)c1ccc(N/C=C(\[N+](=O)[O-])S(=O)(=O)c2ccccc2)cc1 | 0.264%
CCOc1ccc(NC(=O)CC(Cc2ccc(Cl)cc2)C(=O)O)cc1 (centres undefined) | -0.804%
COc1cc(-c2nc(S(=O)(=O)c3ccc(Cl)cc3)c(N(C)C)o2)cc(OC)c1OC | -0.274%
COc1cccc2c(C)c(C(=O)O)[nH]c12 | -0.62%
CCN(CC)c1ccc(NC(=O)CCc2nnc3ccc(N4CCCCC4)nn23)c(C)c1 | 0.659%
Cc1cccc(C(=O)OCC(=O)NC(C)C2CC3CCC2C3)c1O (centres undefined) | 1.53%
CC(C)CCN1CCN=C1N(C)C | -2.49%
COc1cc2ccccc2cc1C(=O)Nc1ccc(NC(=O)c2cccs2)cc1 | -1.38%
O=c1[nH]oc(O)c1-c1ncc(C(F)(F)F)cc1Cl | -0.466%
CCCOP(=O)(c1ccc(N(C)C)cc1)C(O)c1cc(OC)c(OC)c(OC)c1 (centres undefined) | -2.28%
CCCCCCCCNS(=O)(=O)CCNC1CCCCC1 | -1.06%
CN1CCN(CC(O)COCc2ccc3c(c2)OCO3)CC1 (centres undefined) | 0.909%
Cc1ccc(N(CC(=O)NC2CCCCC2)C(=O)CCCC(=O)Nc2ccccn2)c(C)c1 | 0.671%

SMILES | inhibition
Nn1c(SCc2ccccc2)nnc1C1CCCCC1 | -0.356%
Cn1c(=O)c2c(nc(N3CCOCC3)n2CCNC2=NCCC2)n(C)c1=O | 0.616%
COc1ccc(CCNC(=O)c2nnc(CS(=O)(=O)c3ccccc3)o2)cc1OC | 1.25%
Cc1ccccc1/[N+]([O-])=C/c1ccncc1 | -1.06%
Cc1ccc2cc(C)c(N3CCC(C)CC3)nc2c1 | 1.11%
CCN(C(=O)COC(=O)/C=C/c1nc2ccccc2s1)C1CCS(=O)(=O)C1 (centres undefined) | 0.0609%
COc1ccccc1CNC(=O)CNC(=O)c1cn(-c2ccccc2OC)c(=O)c2ccccc12 | -0.592%
CC(=O)CCS(=O)(=O)c1ccc(C)c(C)c1 | 0.503%
COC(=O)[C@H]1Cc2cnoc2C[C@]1(C)C(=O)O | -1.94%
Cc1cc(-n2cnc(-c3cn(C)nc3C)n2)no1 | -0.598%
CC(C)(C)C(=O)N(Cc1ccccc1)c1ccccn1 | 0.0459%
CCCCc1nnc(NC(=O)CSc2nc(N)cc(=O)[nH]2)s1 | 0.237%
NS(=O)(=O)c1ccc(CCNC(=O)c2ccc(Cl)c(S(=O)(=O)N3CCCCCC3)c2)cc1 | -0.205%
C=CCOC(=O)N1CCC2CC1c1cc(-c3ccc(OC)cc3)ccc12 (centres undefined) | -0.353%
CN(C)C(=O)CCc1ccc2c3c([nH]c2c1)[C@]1(C)[C@@H](C(=O)N2CCCCC2)C[C@H](CC(=O)NCCC2=CCCCC2)C(=O)N1CC3 | -0.602%
CC(C)c1cc(N=O)cc(C(C)C)c1O | -0.56%
S=c1[nH]cc(-c2ccc(Cl)cc2)n1-c1ccccc1 | -1.13%
Cc1ccc(C)c(C(=O)COC(=O)Cn2[nH]c(=O)c3ccccc3c2=O)c1 | -1.04%
C=C(C)CNC(=O)c1ccc(OC2CCN(C(=O)COC)CC2)cc1 | -0.166%
COc1cc(C2C(C(=O)c3sc(C)nc3C)=C(O)C(=O)N2CCN(C)C)cc(OC)c1OC (centres undefined) | 0.746%
CCCn1c(N)c(N(CCOC)C(=O)C2CCCC2)c(=O)[nH]c1=O | -0.787%
CC(NCCc1ccc(S(N)(=O)=O)cc1)C(=O)NCc1ccccc1 (centres undefined) | -0.747%
CN(CCO)S(=O)(=O)c1ccc2c(c1)C(=O)c1cc(S(=O)(=O)N(C)CCO)ccc1-2 | -0.349%

SMILES | inhibition
O=C(/C=C/c1ccccc1[N+](=O)[O-])OCC(=O)N1CCCC1 | -0.608%
O=C(NCc1ccc2c(c1)OCO2)c1cc([N+](=O)[O-])ccc1N1CCOCC1 | -1.53%
CC1CCCN(C(=O)Cn2c(=O)oc3ccccc32)C1 (centres undefined) | 0.481%
C=CCN1C(=O)C(O)(CC(=O)c2ccccn2)c2ccccc21 (centres undefined) | 0.0287%
CCOc1ccccc1-n1c(SCC(=O)N2CCCC2)nnc1-c1ccoc1C | -1.83%
CCN(CC)c1ccc(C(=O)c2cnc(/N=C/N(C)C)s2)cc1 | -0.472%
CC(C)=CCCC1(C)C=Cc2c(ccc3c2[nH]c2cc(O)c(C)cc23)O1 (centres undefined) | 0.0711%
CCOc1cc(C(=O)N(Cc2ccccc2)c2ccc(C)cc2)ccc1OCC(=O)N1CCOCC1 | -0.206%
O=C(Nc1ccc(F)c([N+](=O)[O-])c1)C1CCCO1 (centres undefined) | 0.3%
CCn1nc(C(=O)Nc2ccc(N3CCOCC3)cc2)c2ccccc2c1=O | -1.35%
Cc1ccc(C(=O)NN(CCC#N)C2=NS(=O)(=O)c3ccccc32)cc1 | -0.552%
CN(C)S(=O)(=O)c1ccc(N2CCCC2)c(C(=O)Nc2ccc(Br)cc2F)c1 | 0.123%
Cc1onc(-c2c(F)cccc2Cl)c1C(=O)N(C)CC(=O)Nc1cccc(F)c1 | -1.86%
O=S(=O)(c1ccc(Cl)cc1)N1CCCN(c2ccc(C(F)(F)F)cn2)CC1 | -1.87%
Cn1cc(CCC(=O)N2CCCC(C(=O)c3ccc(C(C)(C)C)cc3)C2)cn1 (centres undefined) | -1.53%
COc1ccc(-c2c(C)nn3c(N4CCC(C(=O)N5CCCCC5)CC4)cc(C)nc23)cc1OC | 0.851%
CCCCCC(=O)Nc1ccc(-c2cn3cccnc3n2)cc1 | 177% (active)
CCc1cccc(NC(=S)N(CCN(C)C)C2CCN(C(C)C)CC2)c1 | -0.435%
COCCNC(=O)/C(C#N)=C/c1nc(N(C)C)n(-c2ccc(F)cc2)c1Cl | -6.48%
FC(F)(F)c1cc(C(F)(F)F)c2ccc(N3CCN(c4ccccc4)CC3)nc2n1 | -0.0994%
